Laboratory results taken from paper PMC3217094 (DNA repair, 2011).
Where “and” joins values, the source holds several entries; their conditions need not be identical. Equal values may be shown once. Read-outs that look alike come from different tables or passages of the source. {FAM} = fluorescein (FAM) label

Experiments:
[1] = molecular target: T1, AGT (Homo sapiens, UniProt P16455); test: Binding of free dye to AGT detected by fluorescence anisotropy
T1 sequence (P16455 with tags, fused parts or gaps limits assumed): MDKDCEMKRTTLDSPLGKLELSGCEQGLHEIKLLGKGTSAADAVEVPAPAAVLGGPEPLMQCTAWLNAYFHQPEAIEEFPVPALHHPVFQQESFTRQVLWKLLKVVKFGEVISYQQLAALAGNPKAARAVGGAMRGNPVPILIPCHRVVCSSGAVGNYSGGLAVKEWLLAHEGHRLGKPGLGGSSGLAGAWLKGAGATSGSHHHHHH
Summary of the method: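 Each step equilibrated 1 h at 4°C before reading anisotropy, with emission intensity also recorded. Fractional saturation Y = (A − A0)/(Amax − A0), where A0 is dye without protein and Amax the saturated complex, plotted against AGT concentration.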

[2] = molecular target: T1, AGT; test: DNA alkyltransferase assay; type: biochemical
[3] = molecular target: T2, benzyl-AGT (Homo sapiens, UniProt P16455, A204H/G205H/N207H/P202H/P203H/R206H); test: Binding of FAM to benzyl-AGT detected by fluorescence anisotropy
T2 sequence (P16455 with tags, fused parts or gaps): T1 sequence (P16455 with tags, fused parts or gaps limits assumed)

[4] = molecular target: T1, AGT; test: Mobility shift assay: inhibition of AGT DNA binding; conditions: IC50 for inhibition of DNA binding
[5] = molecular target: T1, AGT; test: Sedimentation equilibrium analysis of AGT-DNA complexes; type: binding; conditions: mean ± SEM for ≥3 determinations, 4°C
[6] = molecular target: T1, AGT; conditions: AGT binding single-stranded DNA; for Hill coefficient (n) from anisotropy measurements / Hill coefficient (n) from intensity measurements: 4°C; for Ka from anisotropy measurements: apparent association constant
[7] = molecular target: T2, benzyl-AGT; test: Mobility shift titration of 32P-labeled 24-mer DNA with benzyl-AGT; type: binding; conditions: AGT modified with O^6-benzylguanine
[8] = molecular target: T3, O6-alkylguanine-DNA alkyltransferase (AGT, MGMT) (human, UniProt P16455 1-201); test: fluorescence anisotropy
[9] = molecular target: T3, O6-alkylguanine-DNA alkyltransferase …; test: fluorescence anisotropy; remark: listed apart in the source
[10] = molecular target: T3, O6-alkylguanine-DNA alkyltransferase …; test: fluorescence anisotropy; remark: listed apart in the source
[11] = molecular target: T3, O6-alkylguanine-DNA alkyltransferase …; test: fluorescence anisotropy; remark: listed apart in the source

O=C(O)c1ccc(C(=O)O)c(-c2c3ccc(=O)cc-3oc3cc(O)ccc23)c1 [FAM, 6-Carboxyfluorescein]
Kd ([1]; Kd, apparent, from fluorescence anisotropy data, single-site (1:1) fit, unmodified AGT, 4°C, no DNA): 13 µM and 12.7 µM | apparent binding affinity K (Ka) ([1]; fluorescence anisotropy, Eq. 5 with n = 1, 4°C): 7.84 ± 0.24 × 10^4 M^−1 and 7.8 × 10^4 M^−1 | concentration sufficient to completely inhibit AGT activity [2]: 1.8 mM | Kd [3]: 82.2 µM | IC50 ([4]; duplex 24mer 0.17μM, AGT 3.9μM, 20°C): 76.3 µM | IC50 ([4]; electrophoretic analysis, approximate value): ~76 µM

Unmodified 16-mer Oligo A: 5′- AGT CAG TCA GTC AGT C -3′ (DNA AGTCAGTCAGTCAGTC; unmodified DNA)
Stoichiometry of saturated AGT-DNA complex [5]: 3.86 ± 0.08

O=S(=O)(O)c1cccc2c(-c3ccc(Nc4ccccc4)c4c(S(=O)(=O)O)cccc34)ccc(Nc3ccccc3)c12 [Bis-ANS, 4,4′-bis(phenylamino)-[1,1′-Binaphthalene]-5,5′-disulfonic acid]
Kd [1]: 33.1 µM | IC50 [2]: 48.6 µM

Cc1ccc2c(c1)sc(-c1ccc(N(C)C)cc1)[n+]2C [ThT, Thioflavin T]
IC50 [2]: 217 µM

Nc1nc2c(ncn2[C@@H]2O[C@H](COP(=O)(O)O)[C@@H](O)[C@H]2O)c(=O)[nH]1 [5′-GMP, guanosine 5′ monophosphate]
IC50 [2]: 34.6 µM

5′-(FAM)-26-mer Oligo F: 5′- (FAM)AGTCAGTCAGTCAGTCAGTCAGTCAG -3′ (DNA AGTCAGTCAGTCAGTCAGTCAGTCAG; DNA, 5' {FAM}, backbone not given here)
Stoichiometry of saturated AGT-DNA complex [5]: 6.59 ± 0.20 | Hill coefficient (n) from anisotropy measurements [6]: 2.02 ± 0.17 | Hill coefficient (n) from intensity measurements [6]: 2.92 ± 0.62 | Ka from anisotropy measurements [6]: 3.33 ± 0.15 × 10^5 M^−1

Nc1nc(OCc2ccccc2)c2nc[nH]c2n1 [O^6-benzylguanine]
residual AGT activity in DNA repair after treatment ([2]; AGT modified with O^6-benzylguanine (37°C, 50mM Tris, pH 7.6, 1mM EDTA, 5 mM DTT)): < 1% | DNA binding of treated AGT [7]: fully-competent in DNA binding | apparent stoichiometry n of DNA binding ([7]; duplex 24mer DNA): 5.5 ± 0.2

Unmodified 26-mer: 5′- AGTCAGTCAGTCAGTCAGTCAGTCAG -3′ (DNA AGTCAGTCAGTCAGTCAGTCAGTCAG; unmodified DNA)
Stoichiometry of saturated AGT-DNA complex [5]: 5.89 ± 0.07

3′-(FAM)-26-mer Oligo F: 5′- AGTCAGTCAGTCAGTCAGTCAGTCAG(FAM) -3′ (DNA AGTCAGTCAGTCAGTCAGTCAGTCAG; DNA, 3' {FAM}, backbone not given here)
Stoichiometry of saturated AGT-DNA complex [5]: 6.38 ± 0.21 | Hill coefficient (n) from anisotropy measurements [6]: 2.13 ± 0.14 | Hill coefficient (n) from intensity measurements [6]: 3.33 ± 0.27 | Ka from anisotropy measurements [6]: 3.30 ± 0.12 × 10^5 M^−1

AGTCAGTCAGTCAGTC (ssDNA) [5'-FAM-Oligo A]
Ka [8]: 295000 M⁻¹

AGTCAGTCAGTCAGTCAGTCAGTCAG (ssDNA) [3'-FAM-Oligo F]
Ka [9]: 330000 M⁻¹

AGTCAGTCAGTCAGTC (ssDNA) [3'-FAM-Oligo A]
Ka [10]: 282000 M⁻¹

AGTCAGTCAGTCAGTCAGTCAGTCAG (ssDNA) [5'-FAM-Oligo F]
Ka [11]: 333000 M⁻¹
